Screening results as filed in PubChem BioAssay.
Cneo AK release – causes C. neoformans cell lysis; adenylate kinase release luminescence, 4 h; normalised: neutral wells 0, clomiphene wells 100; lysis activity, % at 15 µM; 360,000 tested, 0.2% active;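 active means mean lysis activity across replicates of at least 80%, whatever share of replicates individually reach that level; inactive means mean lysis activity below 80%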
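Test system: log-phase Cryptococcus neoformans yeast cells. Input: 5 × 10^6 yeast cells/mL. Medium: fresh YPD growth medium. Doses: single dose. Incubation: static 4 h at 37 °C with compound, 1 h detection. Measured by: luminescent adenylate kinase detection reagent. Read-out: signal increase indicating cell lysis. Benchmarks: Clomiphene.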
SUMO Mot1 rescue – inhibitors of SUMOylation pathway: yeast Mot1-301 growth rescue; 320,000 tested, 1% active; growth rescue, % at 18.8 µM; S. cerevisiae Mot1-301 growth rescue, ATP luminescence, 38.5C; percent above DMSO median, 100 means doubled;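 active means every valid replicate shows activation above 250% relative to neutral control wells; inactive means the rest, any valid replicate at or below 250%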
Statin myotox sup – protects C2C12 myotubes from simvastatin toxicity. rescue of ATP level, % at 7.49 µM. 330,000 tested, 0.78% active. ATP luminescence, 48 h; scaled: DMSO 0, geranylgeraniol control 100;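 active means mean ATP rescue above about 67%, or every replicate alone reaching that limit, limit read from the data, passing the limit was not always enough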;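 further: myotubes were challenged with 10 µM simvastatin during compound exposure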
Large screens that a line does not name were inactive. Shown are actives, neighbours in structure and some others; about 1.5% of the full set was active somewhere.

O=C(O)CCc1ccc(-c2ccccc2)n1CC(=O)O	none
O=C(C[C@@H]1C[C@@H]2c3cc(NC(=O)C4CCC4)ccc3O[C@@H]2[C@H](CO)O1)NCc1cccc(F)c1	Cneo AK release 86 (no result: SUMO Mot1 rescue)
C[C@H](CO)N1C[C@H](C)[C@H](CN(C)Cc2ccc(C(F)(F)F)cc2)OCCCC[C@H](C)Oc2ccc(NC(=O)CCCN(C)C)cc2C1=O	none (no result: SUMO Mot1 rescue, Statin myotox sup)
CC(=N\Nc1ccc(Cl)cc1)/C(=N/O)C(=O)Nc1ccccc1	SUMO Mot1 rescue 256
Cc1ccc(S(=O)(=O)N[C@@H]2CC[C@H](CC(=O)NC3CCCCC3)O[C@H]2CO)cc1	none (no result: SUMO Mot1 rescue)
COC(=O)c1ccccc1NC(=O)NC1CCCC1	none (no result: Cneo AK release, Statin myotox sup)
C[C@H](CO)N1C[C@H](C)[C@H](CN(C)CC2CCCCC2)Oc2ccc(NS(C)(=O)=O)cc2C1=O	none (no result: SUMO Mot1 rescue)
O=C(Nc1ccc2nc(-c3cccnc3)[nH]c2c1)C12CC3CC(CC(C3)C1)C2	Statin myotox sup 75
C[C@H](CO)N1C[C@H](C)[C@@H](CN(C)Cc2ccc(Oc3ccccc3)cc2)Oc2ccc(NC(=O)Cc3cn(C)c4ccccc34)cc2CC1=O	Statin myotox sup 114 (no result: SUMO Mot1 rescue)
COCC(=O)Nc1ccc2c(c1)C(=O)N(C)C[C@@H](OC)[C@H](C)CN(C(=O)c1ccccc1F)[C@@H](C)CO2	none (no result: SUMO Mot1 rescue)
CCC(C)c1ccc(NC(=S)N2CCN(c3ccccn3)CC2)cc1 (centres undefined)	Cneo AK release 105
Cc1ccc2cc(CN(Cc3ccco3)C(=O)NCc3ccccc3)c(=O)[nH]c2c1C	none
COCC(=O)Nc1ccc2c(c1)[C@@H]1C[C@H](CC(=O)NC3CCCCC3)O[C@@H](CO)[C@@H]1O2	none (no result: SUMO Mot1 rescue)
CCNC(=O)C[C@H]1CC[C@@H]2[C@H](COC[C@@H](O)CN2C(=O)Nc2ccc3c(c2)OCO3)O1	none (no result: SUMO Mot1 rescue)
O=S1(=O)C=CC(c2ccccc2)C1 (centres undefined)	none
CNC[C@@H]1OCCCC[C@@H](C)Oc2ccc(NS(=O)(=O)c3ccc(Cl)cc3)cc2C(=O)N([C@H](C)CO)C[C@H]1C	Cneo AK release 100 (no result: SUMO Mot1 rescue)
Cc1noc(C)c1NC(=O)Nc1ccc2c(c1)C(=O)N([C@H](C)CO)C[C@H](C)[C@H](CN(C)CC1CCCCC1)OCCCC[C@H](C)O2	none (no result: SUMO Mot1 rescue, Statin myotox sup)
CCN(CC)P(=O)(c1ccccc1)c1c(C)nc2ccccn12 (centres undefined)	SUMO Mot1 rescue 276 (no result: Cneo AK release)
CNC[C@H]1OCCCC[C@@H](C)Oc2ccc(NS(=O)(=O)c3ccc(Cl)cc3)cc2C(=O)N([C@H](C)CO)C[C@H]1C	none (no result: SUMO Mot1 rescue)
C[C@H]1CN([C@@H](C)CO)C(=O)c2cc(C#CCN(C)C)cnc2O[C@H]1CN(C)C(=O)CCN1CCCCC1	none (no result: SUMO Mot1 rescue)
O=c1ccnc(NCCc2ccccc2)[nH]1	Statin myotox sup 99
CCC(=O)N1[C@H](CO)[C@@H](c2ccc(-c3cccnc3)cc2)[C@@H]1CN(C)C(C)=O	Cneo AK release 104.1 (no result: SUMO Mot1 rescue)
CSc1cccc(CN2CCC(CO)(Cc3ccccc3)CC2)c1	SUMO Mot1 rescue 459 (no result: Cneo AK release, Statin myotox sup)
OCCNc1cc(-n2nc(-c3ccccc3)cc2-c2ccccc2)ncn1	Statin myotox sup 113.8
O=C(NCCN1CCCCC1)[C@H]1N[C@H]2c3ccc(-c4cccnc4)c(=O)n3C[C@H]2[C@@H]1CO	none (no result: SUMO Mot1 rescue)
S=C(NCCN1CCCCC1)Nc1ccc(Br)cc1	SUMO Mot1 rescue 348
COC(=O)[C@H]1[C@H](CO)[C@H]2Cn3c(ccc(-c4ccc(F)cc4)c3=O)[C@H]2N1C(=O)C1CCC1	none (no result: SUMO Mot1 rescue)
O=C(CCN1CCCCC1)N[C@@H]1CC[C@@H](CCn2cc(-c3ccccc3)nn2)O[C@H]1CO	none (no result: SUMO Mot1 rescue)
CCCN1C[C@H](C)[C@H](OC)CN(C)C(=O)c2cc(NC(=O)CC)ccc2OC[C@H]1C	none (no result: Cneo AK release, SUMO Mot1 rescue)
Oc1ccc(-c2csc(Nc3ncccn3)n2)c(O)c1	none (no result: Cneo AK release)
O=c1[nH]c2ccc(NC(=S)Nc3ccc(Cl)cc3Cl)cc2[nH]1	Statin myotox sup 139
COc1ccc(NC(=O)Nc2cccc3c2O[C@H](CN(C)C(=O)Nc2c(C)noc2C)[C@@H](C)CN([C@@H](C)CO)C3=O)cc1	none (no result: SUMO Mot1 rescue)
C/C=C/c1ccc([C@H]2[C@@H](CO)N(C(=O)CC)[C@@H]2CNC(=O)C2CC2)cc1	Cneo AK release 91 (no result: SUMO Mot1 rescue)
COc1ccc(C2CC(=O)c3cnc(NC(=O)c4ccccc4)nc3C2)c(OC)c1 (centres undefined)	none
CCCNC(=O)NC(C)C12CC3CC(CC(C3)C1)C2 (centres undefined)	none
c1ccc(COc2ccc(OCCN3CCCC3)cc2)cc1	none (no result: Cneo AK release, Statin myotox sup)
COc1ccc(NC(=O)c2noc(C(C)C)c2[N+](=O)[O-])cc1	Cneo AK release 84.1
C=C(C)CNC(=S)N/N=C1\CCCCc2ccccc21	SUMO Mot1 rescue 311 (no result: Statin myotox sup)
CCCC#Cc1ccc2c(c1)O[C@@H](CN(C)CC1CCOCC1)[C@H](C)CN([C@H](C)CO)S2(=O)=O	none (no result: SUMO Mot1 rescue)
C[C@@H]1CCCCO[C@H](CN(C)Cc2ccc(C(=O)O)cc2)[C@H](C)CN([C@@H](C)CO)C(=O)c2cc(NC(=O)Nc3ccc4c(c3)OCO4)ccc2O1	none (no result: SUMO Mot1 rescue, Statin myotox sup)
Cc1ccc(S(=O)(=O)N(C)C[C@@H]2Oc3ccc(NS(C)(=O)=O)cc3CC(=O)N([C@@H](C)CO)C[C@@H]2C)cc1	none (no result: SUMO Mot1 rescue)
Cc1noc(C)c1S(=O)(=O)Nc1ccc2c(c1)C(=O)N([C@@H](C)CO)C[C@@H](C)[C@H](CN(C)CC1CC1)OCCCC[C@H](C)O2	none (no result: SUMO Mot1 rescue, Statin myotox sup)
CCS(=O)(=O)N1CCC(C(=O)NCCCN2CCC(Cc3ccccc3)CC2)CC1	none
